Activity and inhibition data for one molecule are collected here from ChEMBL document CHEMBL3856186, “Partial Activation and Inhibition of TRPV1 Channels by Evodiamine and Rutaecarpine, Two Major Components of the Fruits of Evodia rutaecarpa” (J Nat Prod, 2016).

Active and inactive are the calls of the source. No cut-off for these calls is given here.

What all share (format): cell-based
In test [1] the target is Transient receptor potential cation channel subfamily V member 1 (Rattus norvegicus) (UniProt O35433). Put plainly: Partial antagonist activity at rat TRPV1 expressed in HEK293 cells assessed as effect on capsaicin-induced inward current at 0.6 uM by whole-cell patch clamp method (reference value: -480.7 +/- 96.9 pA/pF). Put shortly:
(§1)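 HEK293 cells transiently expressing rat TRPV1 (EGFP cotransfected) were patched in whole-cell mode 1 day post-transfection. Cells were held at −60 mV in Ca2+-containing standard bath (pH 7.4) at ~25 °C. Capsaicin-evoked peak current amplitude was quantified. Sigmoidal curve fitting gave EC50 or IC50 values.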

The target is the same in test [2]. Put plainly: Partial antagonist activity at rat TRPV1 expressed in HEK293 cells assessed as effect on capsaicin-induced inward current at 0.1 uM by whole-cell patch clamp method (reference value: -480.7 +/- 96.9 pA/pF). The gist of the method: as §1
Test [3] has the same target. Put plainly: Partial antagonist activity at rat TRPV1 expressed in HEK293 cells assessed as effect on capsaicin-induced inward current at 10 uM by whole-cell patch clamp method (reference value: -480.7 +/- 96.9 pA/pF). Put shortly:
as §1

The target is the same in test [4]. Put plainly: Partial antagonist activity at rat TRPV1 expressed in HEK293 cells assessed as effect on capsaicin-induced inward current at 0.1 uM by whole-cell patch clamp method (reference value: -431 +/- 43.1 pA/pF). The gist of the method:
as §1
In general terms: In patch-clamp work, channel activity is measured electrically.

For test [5] the target is unchanged. Put plainly: Partial antagonist activity at rat TRPV1 expressed in HEK293 cells assessed as effect on capsaicin-induced inward current at 1 uM by whole-cell patch clamp method (reference value: -151.2 +/- 33 pA/pF). Put shortly: as §1
For test [6] the target is unchanged. Put plainly: Partial antagonist activity at rat TRPV1 expressed in HEK293 cells assessed as effect on capsaicin-induced inward current at 10 uM by whole-cell patch clamp method (reference value: -327.4 +/- 52.3 pA/pF). The gist of the method:
as §1

Test [7] shares this target. Put plainly: Partial antagonist activity at rat TRPV1 expressed in HEK293 cells assessed as effect on capsaicin-induced inward current at 10 uM by whole-cell patch clamp method (reference value: -7 +/- 2.6 pA/pF). The gist of the method:
as §1

Test [8] shares this target. Put plainly: Partial antagonist activity at rat TRPV1 expressed in HEK293 cells assessed as effect on capsaicin-induced inward current at 0.1 uM by whole-cell patch clamp method (reference value: -[…] +/- […] pA/pF).
For test [9] the target is unchanged. Put plainly: Partial antagonist activity at rat TRPV1 expressed in HEK293 cells assessed as effect on capsaicin-induced inward current at 0.6 uM by whole-cell patch clamp method (reference value: -7 +/- 2.6 pA/pF). Put shortly: as §1
Test [10] shares this target. Put plainly: Partial antagonist activity at rat TRPV1 expressed in HEK293 cells assessed as effect on capsaicin-induced inward current at 10 uM by whole-cell patch clamp method (reference value: -[…] +/- […] pA/pF).
For test [11] the target is unchanged. Put plainly: Partial antagonist activity at rat TRPV1 expressed in HEK293 cells assessed as effect on capsaicin-induced inward current at 0.6 uM by whole-cell patch clamp method (reference value: -151.2 +/- 33 pA/pF). The gist of the method:
as §1

For test [12] the target is unchanged. Put plainly: Partial antagonist activity at rat TRPV1 expressed in HEK293 cells assessed as effect on capsaicin current density at 10 uM pretreated for 180 sec followed by capsaicin addition at -60 mV holding potential in presence of extracellular calcium by whole-cell patch-clamp method (reference value: -327.4 +/- 52.3 pA/pF). The gist of the method: as §1

The target is the same in test [13]. Put plainly: Partial antagonist activity at rat TRPV1 expressed in HEK293 cells assessed as effect on capsaicin current density at 0.1 uM pretreated for 180 sec followed by capsaicin addition at -60 mV holding potential in presence of extracellular calcium by whole-cell patch-clamp method (reference value: -327.4 +/- 52.3 pA/pF). Put shortly:
as §1

Test [14] has the same target. Put plainly: Partial antagonist activity at rat TRPV1 expressed in HEK293 cells assessed as inhibition of capsaicin-induced inward current at -60 mV holding potential pretreated for 180 secs prior to capsaicin addition in presence of extracellular calcium by whole-cell patch-clamp method. The gist of the method:
as §1

Test [15] shares this target. Put plainly: Partial antagonist activity at rat TRPV1 expressed in HEK293 cells assessed as effect on capsaicin-induced inward current at 1 uM by whole-cell patch clamp method. The gist of the method:
as §1

Test [16] shares this target. Put plainly: Partial antagonist activity at rat TRPV1 expressed in HEK293 cells assessed as effect on capsaicin-induced inward current at 0.6 uM by whole-cell patch clamp method (reference value: -327.4 +/- 52.3 pA/pF). The gist of the method:
as §1

For test [17] the target is unchanged. Put plainly: Partial antagonist activity at rat TRPV1 expressed in HEK293 cells assessed as desensitization of capsaicin-induced inward current at 10 uM and -60 mV holding potential pretreated for 60 secs prior to capsaicin-challenge in absence of calcium by whole-cell patch-clamp method. The gist of the method: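 Whole-cell clamp at −60 mV was done on rat TRPV1-transfected HEK293 cells (1 day) using a calcium-free bath (5 mM EGTA, no CaCl2, pH 7.4) at ~25 °C. Capsaicin-evoked peak current was measured.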

Test [18] has the same target. Put plainly: Partial antagonist activity at rat TRPV1 expressed in HEK293 cells assessed as effect on proton-induced channel current at 1 uM and -60 mV holding potential co-treated with proton by whole-cell patch clamp method. The gist of the method: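 Proton-activated currents were recorded in rat TRPV1-expressing HEK293 cells held at −60 mV in whole-cell mode, with bath buffered to pH 6 with 10 mM MES, at ~25 °C. Peak current amplitude was the read-out.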

The target is the same in test [19]. Put plainly: Agonist activity at rat TRPV1 channel expressed in HEK293 cells assessed as induction of maximum channel current at 10 uM at -60 mV holding potential by whole-cell patch-clamp method. The gist of the method: (§2)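 Rat TRPV1 cDNA and an EGFP reporter were cotransfected into HEK293 cells, with recording 1 day later. Whole-cell voltage clamp was run at room temperature (~25 °C) in standard bath (2 mM CaCl2, pH 7.4) with a KCl/MgATP/EGTA pipette solution. Steps from −100 to +100 mV (100 ms) gave I–V curves. Agonist was applied until desensitization, and peak current was scored. EC50 came from a sigmoidal fit.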

The target is the same in test [20]. Put plainly: Desensitization of rat TRPV1 expressed in HEK293 cells at 10 uM for 30 sec at -60 mV holding potential in presence of extracellular calcium by whole-cell patch clamp method. Put shortly:
as §2

Sequence of Transient receptor potential cation channel subfamily V member 1 (Rattus norvegicus) (O35433 whole entry): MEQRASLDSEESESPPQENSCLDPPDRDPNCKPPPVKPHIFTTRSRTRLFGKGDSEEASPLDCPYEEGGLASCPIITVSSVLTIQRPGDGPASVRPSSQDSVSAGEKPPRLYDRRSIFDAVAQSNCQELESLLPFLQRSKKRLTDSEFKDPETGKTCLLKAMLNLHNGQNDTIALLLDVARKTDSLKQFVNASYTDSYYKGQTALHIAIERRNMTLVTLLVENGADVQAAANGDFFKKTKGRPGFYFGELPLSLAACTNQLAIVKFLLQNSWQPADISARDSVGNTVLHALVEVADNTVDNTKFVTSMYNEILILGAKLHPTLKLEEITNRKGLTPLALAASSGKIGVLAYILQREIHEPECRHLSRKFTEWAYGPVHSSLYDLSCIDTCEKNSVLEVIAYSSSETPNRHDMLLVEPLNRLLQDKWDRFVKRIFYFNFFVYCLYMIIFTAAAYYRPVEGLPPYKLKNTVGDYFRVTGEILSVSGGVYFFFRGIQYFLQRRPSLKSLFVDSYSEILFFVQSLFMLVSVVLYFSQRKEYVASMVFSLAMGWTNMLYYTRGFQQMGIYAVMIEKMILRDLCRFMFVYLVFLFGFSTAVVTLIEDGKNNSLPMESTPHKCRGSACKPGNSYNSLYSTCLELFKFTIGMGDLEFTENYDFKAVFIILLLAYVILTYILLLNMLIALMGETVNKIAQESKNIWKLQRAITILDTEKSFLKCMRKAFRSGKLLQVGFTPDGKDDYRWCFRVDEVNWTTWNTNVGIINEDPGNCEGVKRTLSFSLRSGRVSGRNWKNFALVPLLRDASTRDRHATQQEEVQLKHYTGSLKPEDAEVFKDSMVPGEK

Regarding `CN1c2ccccc2C(=O)N2CCc3c([nH]c4ccccc34)C21` (stereo not given), the Activity was -422 pA/pF in [1]; -416 pA/pF in test [2]; -256 pA/pF in [3]; -390 pA/pF in [4]; -75 pA/pF in test [5]; -160 pA/pF in test [6]. Besides, the Activity is -165 pA/pF in test [7]; -492 pA/pF in test [8]; -35.9 pA/pF in test [9]; -393 pA/pF in [10]; -81.6 pA/pF in [11]; -60.3 pA/pF in test [12]. The Activity in test [13] is -243 pA/pF; in test [15], -448 pA/pF; in test [16], -208 pA/pF; in test [18], -158 pA/pF; in test [19], -143 pA/pF. In test [14], the inhibition entry is “Dose-dependent effect”. Moreover, the outcome in test [17] and in test [20] was Active.
